APP 5'UTR act: activates APP 5'UTR luciferase reporter; SH-SY5Y APP 5'UTR luciferase reporter, luminescence; zero percent = DMSO vehicle wells; activation, % at 2 µM; 190,000 compounds, 1% hits; AID 1276;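 active means activation above a set limit, based on mean plus 3 SD of controls, cut at about 140% in these data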
FLuc act counter: affects firefly luciferase, flagging false hits in luciferase stimulation screens; P08659; ATPlite luciferase biochemical, luminescence, 10 min; 0 = ATP-free wells, 1 = DMSO control; activation factor at 10 µM; 200,000 tested, under 10 active; AID 1027;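 active means luciferase activation factor, scaled between plate controls, of at least 2 with compound at 10 µM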
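System: luciferase plus luciferin reagent, cell-free; medium: PBS as buffer for the ATP substrate; dosing: test compounds dosed from 2 mM stocks in 100% DMSO; timing: 10 min post-reagent at room temperature; measured by: luminescence measurement of luciferase light output; evaluation: luciferase activation, seen as luminescence increase over controls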
FLuc inh counter: inhibits firefly luciferase, flagging false hits in luciferase inhibition screens. P08659. ATPLite firefly luciferase biochemical luminescence, 10 min. inhibition, % at 10 µM. 200,000 compounds, 1.5% hits;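 active means inhibition above about 50% when tested at 10 µM, limit read from the data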
NF-kB expr up: NF-kB expression increase, human neuronal cells | NF-kB reporter expression; active compounds read high | fold change at 12.5 µM | 190,000 compounds, 1.6% hits | AID 1239; in the data active means fold change above about 3.3
STAT1 activator: activators of IFN-gamma induced STAT1 signaling | NIH 3T3 STAT1-luciferase reporter, luminescence; 100% = IFN-gamma alone, no compound | activation (% of control), % at 5.5 µM | 200,000 compounds, 2.6% hits;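 active means activation above the screen-wide mean activation plus 3 SD, cut at about 130% in these data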
Each line names hits and unclear results; the compound was inactive in the other large screens. Most compounds without a hit are left out; they make up all but 4.3% or so of the library.

O=C(O)C1CC=CCC1C(=O)Nc1ccccc1 (stereo not drawn)	none
COc1ccc(C(=O)N=c2sc3ccccc3n2C)cc1	APP 5'UTR act 162.8, FLuc inh counter 69.1, NF-kB expr up 8.06, STAT1 activator 141.1
c1ccc(-n2ncc3c(N4CCCCC4)ncnc32)cc1	FLuc inh counter 89
NNc1ncnc2c1cnn2-c1ccccc1	none
Cc1ccc(-n2nc3ccc(N)cc3n2)cc1	FLuc inh counter 76, STAT1 activator 150
O=C(c1ccccc1)c1cc(-c2ccccc2)on1	APP 5'UTR act 184, FLuc inh counter 81
O=C1C(c2ccncc2)=C(O)c2ccccc21	APP 5'UTR act 160, FLuc inh counter 83, NF-kB expr up 3.5
O=C(O)C(=O)/C(=C\c1cccc(Cl)c1)c1ccc2ccccc2n1	STAT1 activator 137
CCN1C(=O)C(CC(=O)Nc2ccc(Br)cc2)N(CCCc2ccccc2)C1=S (stereo not drawn)	none
Cc1cc(S(=O)(=O)N2CCCC(C(=O)Nc3ccc(C(=O)O)cc3)C2)ccc1Cl (stereo not drawn)	none
N=C1SCC(=O)N1c1nc(-c2ccccc2)cs1	STAT1 activator 149.6
Cc1ccccc1-c1nnc(SCC(=O)Nc2cccc(C)c2C)o1	none
CCOC(=O)c1ccc(N/C=C/C(=O)c2ccco2)cc1	FLuc inh counter 62, NF-kB expr up 5.2
Cc1cc(Cl)ccc1Nc1ncccc1C(N)=O	STAT1 activator 130.2
O=C(/C=C/c1ccccc1)Nc1nc(-c2ccncc2)cs1	none
Cc1ccccc1Nc1nnc(SCC(=O)Nc2ccccc2[N+](=O)[O-])s1	none
COc1ccccc1NC(=O)Cn1c(CCC(=O)O)ccc1-c1ccc(C)cc1	none
COC(=O)C1CSC(C(=O)OC)N1C(=O)CN1CCN(c2ccc(OC)cc2)CC1 (stereo not drawn)	none
O=C(NC(=S)Nc1ccc2c(c1)OCCO2)c1ccccc1F	APP 5'UTR act 159, FLuc inh counter 50, NF-kB expr up 7.4, STAT1 activator 149
O=C1c2ccccc2C(=O)N1CCN1CCc2ccccc21	STAT1 activator 131.9
Clc1ccc(-c2nc(C3CCCCC3)no2)cc1	STAT1 activator 132.4
Cc1ocnc1C(=O)Nc1ccc(Cl)cc1	STAT1 activator 130.7
COc1ccc(OC)c2sc(N3CCc4ccccc4C3)nc12	none
O=C(Nc1ccc2c(c1)OCO2)c1c(Cl)nc2sccn12	STAT1 activator 131
CCc1ccc(N2C(=O)CC(N(CC3CCCO3)C(=O)/C=C/C(=O)O)C2=O)cc1 (stereo not drawn)	none
Cc1ccc(NC(=O)COc2ccc(Br)cc2C)cc1	none
N/C(=N\OC(=O)c1ccc(Cl)cc1Cl)c1ccccn1	FLuc inh counter 95.2
Cc1nnc(NC(=O)CSc2ccc(-c3ccc(Cl)cc3)nn2)s1	none
O=C(O)c1ccc(NC(=O)c2cn(-c3ccccc3)nc2-c2ccc(F)cc2)cc1	STAT1 activator 135.1
COc1cc(/C=N/Nc2cccc3cccnc23)cc(OC)c1O	FLuc inh counter 86
CC12CCC(=O)N1C(C(=O)OCC(=O)Nc1ccc(Cl)c(Cl)c1)CS2 (stereo not drawn)	none
CC(=O)Nc1ccc(NC(=S)NC(=O)c2oc3ccccc3c2C)cc1	none
CCc1nnc(N2C(=N)SCC2=O)s1	none
CNS(=O)(=O)c1cccc(C(=O)OCC(=O)Nc2ccc(N3CCCCC3)cc2)c1	none
O=C(NC(=S)Nc1cc(C(F)(F)F)ccc1N1CCOCC1)c1sc2ccccc2c1Cl	none
O=C(Nc1ccc2c(c1)OCO2)c1cnn2cccnc12	STAT1 activator 130
O=S(=O)(c1ccc(Cl)cc1)c1snnc1-c1ccccc1	NF-kB expr up 6.4
CC1=NC(=O)C(N=Nc2cccc(O)c2)N1c1ccccc1 (stereo not drawn)	NF-kB expr up 4.2
CNC(=O)/C(C#N)=C/c1ccc(-c2ccc(Cl)cc2)o1	STAT1 activator 141.7
C/C(=N\NC(=O)COc1ccc(C#N)cc1)c1ccccc1OC(F)F	none
NC(=O)c1nn(-c2ccccc2)nc1NC(=O)Cn1nnc(-c2ccccc2)n1	none
O=C(NN1CCN(Cc2ccccc2)CC1)c1ccc(Cl)cc1	none
Cc1cccc(C2=N/C(=C\c3cccs3)C(=O)O2)c1	FLuc inh counter 65 (no result: NF-kB expr up)
